From BindingDB's records for doi:10.1021/acs.jmedchem.7b00976 (Leipzig University, 2017)

Tests used:
[1] = Positive allosteric modulation of human NY4 receptor expressed in African green monkey COS7 cells co-expressing delta6Galphaqi4-myr assessed as potentiation of neuropeptide Y induced-calcium flux by measuring neuropeptide Y EC50 at 30 uM treated at 20 secs post baseline detection followed by addition of neuropeptide Y after 140 secs by Fluo2-
[2] = target: T1, Neuropeptide Y receptor type 4 (Homo sapiens, UniProt P50391); assay: (§1) Positive allosteric modulation of human NY4 receptor expressed in African green monkey COS7 cells co-expressing delta6Galphaqi4-myr assessed as potentiation of peptide YY induced-calcium flux by measuring peptide YY pEC50 at 30 uM treated at 20 secs post baseline detection followed by addition of peptide YY after 140 secs by Fluo2-AM fluorescent dye based-assay (Rvb = 8.6 +/- 0.08 No_unit)
T1 sequence (P50391 whole entry C240R): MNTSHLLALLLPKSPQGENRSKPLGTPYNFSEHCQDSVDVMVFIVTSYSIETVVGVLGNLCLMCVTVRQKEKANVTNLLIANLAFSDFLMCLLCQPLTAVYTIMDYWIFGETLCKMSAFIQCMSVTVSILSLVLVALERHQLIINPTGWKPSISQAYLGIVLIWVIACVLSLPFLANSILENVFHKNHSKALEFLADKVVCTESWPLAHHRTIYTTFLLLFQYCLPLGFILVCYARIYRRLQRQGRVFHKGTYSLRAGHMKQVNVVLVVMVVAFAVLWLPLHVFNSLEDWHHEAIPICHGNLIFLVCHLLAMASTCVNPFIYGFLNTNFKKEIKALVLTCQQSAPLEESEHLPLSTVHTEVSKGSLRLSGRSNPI
Method in brief: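 COS7 cells stably co-expressing Y4R-eYFP and Δ6Gαqi4-myr were seeded overnight. They were loaded with 2.4 μM Fluo2-AM in HBSS/20 mM HEPES/[…] for 60 min at 37 °C, then kept in assay buffer. Fluorescence was read at ex 485/em 525 nm. Compound was added after a 20 s baseline and peptide at 140 s. Response was taken as x-fold over basal, normalized to the DMSO control, and fitted to an operational model of allosterism. Duplicates, at least three independent runs.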

[3] = target: T2, Neuropeptide Y receptor type 2 (Homo sapiens, UniProt P49146); assay: ASSAY_NAME: ChEMBL_1668994 (CHEMBL4018882) DESCRIPTION: Positive allosteric modulation of human C-terminal eYFP-fused human NY2 receptor expressed in African green monkey COS7 cells co-expressing delta6Galphaqi4-myr assessed as potentiation of neuropeptide Y-mediated Ca2+ flux by measuring pancreatic polypeptide EC50 at 30 uM treated at 20 secs post baseline detection followed by addition of …
T2 sequence (P49146 whole entry): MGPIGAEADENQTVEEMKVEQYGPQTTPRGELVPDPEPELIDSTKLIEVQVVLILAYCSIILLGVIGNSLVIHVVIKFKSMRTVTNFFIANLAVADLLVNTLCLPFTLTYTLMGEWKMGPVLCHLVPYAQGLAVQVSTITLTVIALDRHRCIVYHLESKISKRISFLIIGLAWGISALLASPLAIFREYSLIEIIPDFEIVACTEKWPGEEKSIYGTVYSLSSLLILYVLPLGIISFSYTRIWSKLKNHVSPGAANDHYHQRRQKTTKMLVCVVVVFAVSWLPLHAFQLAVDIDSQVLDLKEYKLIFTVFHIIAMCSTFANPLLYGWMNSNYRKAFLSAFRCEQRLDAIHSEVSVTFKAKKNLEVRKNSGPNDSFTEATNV

[4] = target: T1, Neuropeptide Y receptor type 4; assay: Positive allosteric modulation of human C-terminal eYFP-tagged NY4 receptor expressed in HEK293 cells assessed as potentiation of pancreatic polypeptide-induced arrestin 3 recruitment by measuring pancreatic polypeptide EC50 at 30 uM after 30 mins by BRET assay (Rvb = 5.6 nM)
[5] = target: T1, Neuropeptide Y receptor type 4; assay: Effect on peptide YY-mediated displacement of 125I-pancreatic polypeptide from human C-terminal eYFP-tagged NY4 receptor expressed in HEK293 cell membranes assessed as peptide YY pKi at 30 uM after 5 hrs by scintillation counting (Rvb = 8 +/- 0.2 No_unit)
[6] = Positive allosteric modulation of human C-terminal eYFP-tagged NY4 receptor expressed in HEK293 cells assessed as potentiation of neuropeptide Y-induced arrestin 3 recruitment by measuring neuropeptide Y pEC50 at 30 uM after 30 mins by BRET assay (Rvb = 5.9 +/- 0.15 No_unit)
[7] = target: T1, Neuropeptide Y receptor type 4; assay: ASSAY_NAME: ChEMBL_1668991 (CHEMBL4018879) DESCRIPTION: Positive allosteric modulation of human NY4 receptor expressed in African green monkey COS7 cells co-expressing delta6Galphaqi4-myr assessed as potentiation of pancreatic polypeptide induced-calcium flux by measuring pancreatic polypeptide EC50 at 30 uM treated at 20 secs post baseline detection followed by addition of pancreatic polypeptide …
[8] = target: T1, Neuropeptide Y receptor type 4; assay: Positive allosteric modulation of human C-terminal eYFP-tagged NY4 receptor expressed in HEK293 cells assessed as potentiation of pancreatic polypeptide-induced arrestin 3 recruitment by measuring pancreatic polypeptide pEC50 at 30 uM after 30 mins by BRET assay (Rvb = 8.3 +/- 0.12 No_unit)
[9] = Positive allosteric modulation of human C-terminal eYFP-tagged NY4 receptor expressed in HEK293 cells assessed as potentiation of neuropeptide Y-induced arrestin 3 recruitment by measuring neuropeptide Y EC50 at 30 uM after 30 mins by BRET assay (Rvb = 1380 nM)
[10] = Positive allosteric modulation of human NY4 receptor expressed in African green monkey COS7 cells co-expressing delta6Galphaqi4-myr assessed as potentiation of neuropeptide Y induced-calcium flux by measuring neuropeptide Y pEC50 at 30 uM treated at 20 secs post baseline detection followed by addition of neuropeptide Y after 140 secs by Fluo2
[11] = target: T1, Neuropeptide Y receptor type 4; assay: Positive allosteric modulation of human C-terminal eYFP-tagged NY4 receptor expressed in HEK293 cells assessed as potentiation of peptide YY-induced arrestin 3 recruitment by measuring peptide YY pEC50 at 30 uM after 30 mins by BRET assay (Rvb = 5.8 +/- 0.20 No_unit)
[12] = Positive allosteric modulation of human NY4 receptor expressed in African green monkey COS7 cells co-expressing delta6Galphaqi4-myr assessed as potentiation of pancreatic polypeptide induced-calcium flux by measuring pancreatic polypeptide pEC50 at 30 uM treated at 20 secs post baseline detection followed by addition of pancreatic polypeptide
[13] = target: T1, Neuropeptide Y receptor type 4; assay: as §1, with “EC50” for “pEC50”, “2.6 nM)” for “8.6 +/- 0.08 No_unit)”
Method in brief: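 COS7 cells stably co-expressing human Y4R-eYFP fusion and chimeric Δ6Gαqi4-myr, seeded overnight in 96-well format; loaded with 2.4 μM Fluo2-AM in HBSS/20 mM HEPES/probenecid, 60 min at 37 °C. Two-addition FlexStation read (ex 485/em 525 nm): compound or DMSO after 20 s baseline, PYY at 140 s. Response as x-fold over basal, normalized to PP; duplicates, ≥3 independent experiments.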

[14] = target: T1, Neuropeptide Y receptor type 4; assay: Positive allosteric modulation of human C-terminal eYFP-tagged NY4 receptor expressed in HEK293 cells assessed as potentiation of peptide YY-induced arrestin 3 recruitment by measuring peptide YY EC50 at 30 uM after 30 mins by BRET assay (Rvb = 1600 nM)
[15] = target: T1, Neuropeptide Y receptor type 4; assay: Effect on neuropeptide Y-mediated displacement of 125I-pancreatic polypeptide from human C-terminal eYFP-tagged NY4 receptor expressed in HEK293 cell membranes assessed as neuropeptide Y pKi at 30 uM after 5 hrs by scintillation counting (Rvb = 7.9 +/- 0.2 No_unit)
[16] = Positive allosteric modulation of human C-terminal eYFP-fused human NY1 receptor expressed in African green monkey COS7 cells co-expressing delta6Galphaqi4-myr assessed as potentiation of neuropeptide Y-mediated Ca2+ flux by measuring […] at 30 uM treated at 20 secs post baseline detection followed by addition of neuro

- EC50 [1]: 0.4 nM
- EC50 [2]: 0.501 nM
- EC50 [3]: 0.0631 nM
- EC50 [4]: 4.5 nM
- Ki [5]: 6.3 nM
- EC50 [6]: 398 nM
- EC50 [7]: 0.03 nM
- EC50 [8]: 4 nM
- EC50 [9]: 443 nM
- EC50 [10]: 0.398 nM
- EC50 [11]: 794 nM
- EC50 [12]: 0.0398 nM
- EC50 [13]: 0.5 nM
- EC50 [14]: 845 nM
- Ki [15]: 6.3 nM
- EC50 [16]: 0.0398 nM
Compound: CC(C)(C)c1ccc(OC2CCCCC2O)cc1 (stereo unspecified)
